Among the data in ChEMBL document CHEMBL1126044, “Affinity of human growth hormone-releasing factor (1-29)NH2 analogues for GRF binding sites in rat adenopituitary” (J Med Chem, 1992) are Activity, Residual peptide remaining after 60 min and IC50 values, retold here.

Square brackets hold non-standard residues; d marks the D form. Peptide text beside a SMILES is read from it. Aoc = NCCCCCCCC(=O)O A value given as a limit tells only on which side of the number the result lay.

For experiment [1], the target named is T1, Growth hormone-releasing hormone receptor (Rattus norvegicus) (UniProt Q02644).
T1 sequence (whole entry): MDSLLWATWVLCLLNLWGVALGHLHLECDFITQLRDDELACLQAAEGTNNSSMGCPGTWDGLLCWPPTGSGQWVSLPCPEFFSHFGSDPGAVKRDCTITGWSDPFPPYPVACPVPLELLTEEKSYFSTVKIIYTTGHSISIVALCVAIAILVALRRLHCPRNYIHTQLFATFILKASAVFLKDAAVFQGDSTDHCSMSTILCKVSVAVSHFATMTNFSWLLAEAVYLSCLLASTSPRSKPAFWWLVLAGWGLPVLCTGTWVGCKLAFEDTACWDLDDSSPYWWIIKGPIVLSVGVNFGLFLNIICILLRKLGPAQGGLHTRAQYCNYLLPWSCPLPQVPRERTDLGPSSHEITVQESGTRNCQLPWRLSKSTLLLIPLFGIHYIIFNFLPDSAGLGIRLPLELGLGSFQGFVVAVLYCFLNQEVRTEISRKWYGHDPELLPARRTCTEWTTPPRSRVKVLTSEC
The experiment can be described thus: Relative affinity compared to hGRF(1-29)NH2. The class given is functional. The gist of the method: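 Radioligand competition in rat anterior pituitary homogenate using [125I-Tyr10]hGRF(1-44)NH2 at 35–50 pM and peptides at 0–1000 nM, 60 min at 23 °C. Relative affinity is the binding IC50 expressed as a percentage relative to hGRF(1-29)NH2.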

The species entered for a further experiment is Rattus norvegicus. In words: Residual concentration after 60 min incubation with pituitary homogenates, in the binding assay conditions, by quantitative HPLC method. The class given is functional. The method, boiled down: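 Peptide at 10 µM incubated with rat pituitary homogenate (150 µg protein/100 µL) in binding-assay conditions at 23 °C for 0 and 60 min. Reaction stopped with cold 50 mM phosphate pH 0.8 and centrifugation. Controls without homogenate accounted for adsorption. Remaining peptide measured by C18 HPLC (0.01% TFA/acetonitrile gradient, UV 214 nm) and peak-area integration.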

Experiment [2] addresses T2, Growth hormone-releasing hormone receptor (Rattus norvegicus, UniProt Q02644).
T2 sequence (Q02644 whole entry): T1 sequence (whole entry)
The experiment can be described thus: Compound was tested to Inhibit [125I]-Growth hormone-releasing factor in rat adenopituitary homogenates. The method, boiled down: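 Anterior pituitaries from 2-month-old male Sprague-Dawley rats homogenized in ice-cold 50 mM Tris-HCl pH 7.4 with 5 mM MgCl2, 5 mM EDTA. Homogenate (70–75 µg protein) incubated with 35–50 pM [125I-Tyr10]hGRF(1-44)NH2 and peptide at 0–1000 nM in Tris-HCl buffer pH 7.4 with 5 mM EDTA, 5 mM MgCl2, 0.42% BSA, 60 min at 23 °C. Nonspecific binding defined with 2.4 µM rGRF(1-29)NH2. Bound fraction separated by centrifugation and gamma-counted. IC50 fitted with LIGAND. Mean ± SEM of three experiments, each in duplicate or triplicate.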

One may read the IC50 as the concentration that inhibits the measured activity by half. Read a high IC50 as weaker potency.

Compound `CC[C@H](C)[C@H](NC(=O)[C@H](C)NC(=O)[C@H](CC(=O)O)NC(=O)[C@H](C)NC(=O)[C@H](Cc1ccc(O)cc1)NC(C)=O)C(=O)N[C@@H](Cc1ccccc1)C(=O)N[C@H](C(=O)N[C@@H](CC(N)=O)C(=O)N[C@@H](CO)C(=O)N[C@@H](Cc1ccc(O)cc1)C(=O)N[C@@H](CCCN=C(N)N)C(=O)N[C@@H](CCCCN)C(=O)N[C@H](C(=O)N[C@@H](CC(C)C)C(=O)NCC(=O)N[C@@H](CCC(N)=O)C(=O)N[C@@H](CC(C)C)C(=O)N[C@@H](CO)C(=O)N[C@@H](C)C(=O)N[C@@H](CCCN=C(N)N)C(=O)N[C@@H](CCCCN)C(=O)N[C@@H](CC(C)C)C(=O)N[C@@H](CC(C)C)C(=O)N[C@@H](CCC(N)=O)C(=O)N[C@@H](CC(=O)O)C(=O)N[C@H](C(=O)N[C@@H](CCSC)C(=O)N[C@@H](CO)C(=O)N[C@@H](CCCN=C(N)N)C(N)=O)[C@@H](C)CC)C(C)C)[C@@H](C)O` came in with an Activity in experiment [1] of 32%. This compound also gave a Residual peptide remaining after 60 min in the experiment listed under Rattus norvegicus of 85%.

Take `CC[C@H](C)[C@H](NC(=O)[C@H](C)NC(=O)[C@H](CC(=O)O)NC(=O)[C@H](C)NC(=O)[C@H](Cc1ccc(O)cc1)NC(=O)CCCN)C(=O)N[C@@H](Cc1ccccc1)C(=O)N[C@H](C(=O)N[C@@H](CC(N)=O)C(=O)N[C@@H](CO)C(=O)N[C@@H](Cc1ccc(O)cc1)C(=O)N[C@@H](CCCN=C(N)N)C(=O)N[C@@H](CCCCN)C(=O)N[C@H](C(=O)N[C@@H](CC(C)C)C(=O)NCC(=O)N[C@@H](CCC(N)=O)C(=O)N[C@@H](CC(C)C)C(=O)N[C@@H](CO)C(=O)N[C@@H](C)C(=O)N[C@@H](CCCN=C(N)N)C(=O)N[C@@H](CCCCN)C(=O)N[C@@H](CC(C)C)C(=O)N[C@@H](CC(C)C)C(=O)N[C@@H](CCC(N)=O)C(=O)N[C@@H](CC(=O)O)C(=O)N[C@H](C(=O)N[C@@H](CCSC)C(=O)N[C@@H](CO)C(=O)N[C@@H](CCCN=C(N)N)C(N)=O)[C@@H](C)CC)C(C)C)[C@@H](C)O`: the Activity in experiment [1] is 41%.

H-YADAIFTNSYRKVLGQLSARKLLQDIMS-NH2 had an IC50 in experiment [2] of 20.2 nM. In experiment [1], this compound displayed an Activity of 28%.

The compound “H-YADAIFTNSYRKVLGQLSARKLLQIMSR-NH2 [listing 1 of 2 here]” gave an Activity in experiment [1] of 33%.

As for H-YADAIFTNSYRKVLQLSARKLLQDIMSR-NH2, in experiment [2], the IC50 stood at 1000 nM. In the experiment listed under Rattus norvegicus, the Residual peptide remaining after 60 min is 88%.

“H-YADAIFTNSYRKVLGQLSARKLLDIMSR-NH2 [listing 1 of 2 here]” returned an Activity in experiment [1] of 12%. The same compound returned a Residual peptide remaining after 60 min in the experiment filed under Rattus norvegicus of 85%.

On to H-HADAIFTSSYRRILGQLYARKLLHEIMNR-NH2, for which, in experiment [2], half-maximal inhibition (IC50) required 9.8 nM. In experiment [1], this compound gave an Activity of 57%.

With H-YADAIFTNSYRKVLGQLSARKLLQDMSR-NH2, inhibition in experiment [2] was half-maximal at 20.3 nM (IC50). The compound further yielded an Activity in experiment [1] of 30%.

`CC[C@H](C)[C@H](NC(=O)[C@H](C)NC(=O)[C@H](CC(=O)O)NC(=O)[C@H](C)NC(=O)[C@H](Cc1ccc(O)cc1)NC(=O)CCCCCN)C(=O)N[C@@H](Cc1ccccc1)C(=O)N[C@H](C(=O)N[C@@H](CC(N)=O)C(=O)N[C@@H](CO)C(=O)N[C@@H](Cc1ccc(O)cc1)C(=O)N[C@@H](CCCN=C(N)N)C(=O)N[C@@H](CCCCN)C(=O)N[C@H](C(=O)N[C@@H](CC(C)C)C(=O)NCC(=O)N[C@@H](CCC(N)=O)C(=O)N[C@@H](CC(C)C)C(=O)N[C@@H](CO)C(=O)N[C@@H](C)C(=O)N[C@@H](CCCN=C(N)N)C(=O)N[C@@H](CCCCN)C(=O)N[C@@H](CC(C)C)C(=O)N[C@@H](CC(C)C)C(=O)N[C@@H](CCC(N)=O)C(=O)N[C@@H](CC(=O)O)C(=O)N[C@H](C(=O)N[C@@H](CCSC)C(=O)N[C@@H](CO)C(=O)N[C@@H](CCCN=C(N)N)C(N)=O)[C@@H](C)CC)C(C)C)[C@@H](C)O` gave an Activity in experiment [1] of 85%.

In experiment [1], “H-YADAIFTNSYRKVLGQLSARKLLQDISR-NH2 [listing 1 of 2 here]” had an Activity of 62%.

For the compound H-YADAIFTNSYRKLGQLSARKLLQDIMSR-NH2, in experiment [2], the 50% inhibitory concentration (IC50) was > 1000 nM. This compound gave a Residual peptide remaining after 60 min in the experiment filed under Rattus norvegicus of 89%.

On to “H-YADAIFTNSYRKVLGQLSARKLLQDISR-NH2 [listing 2 of 2 here]”, for which, in experiment [2], the IC50 came out at 9.5 nM.

Compound H-YADAIFTNSYRKVLGQLSARKLLQDIMR-NH2 gave a 50% inhibitory concentration (IC50) in experiment [2] of 7.2 nM.

As to “H-YADAIFTNSYRKVLGQLSARKLLDIMSR-NH2 [listing 2 of 2 here]”, in experiment [2], the 50% inhibitory concentration (IC50) turned out to be 45.2 nM.

With `CC[C@H](C)[C@H](NC(=O)[C@H](C)NC(=O)[C@H](CC(=O)O)NC(=O)[C@H](C)NC(=O)[C@@H](N)Cc1ccc(O)cc1)C(=O)N[C@@H](Cc1ccccc1)C(=O)N[C@H](C(=O)N[C@@H](CC(N)=O)C(=O)N[C@@H](CO)C(=O)N[C@@H](Cc1ccc(O)cc1)C(=O)N[C@@H](CCCNC(=N)N)C(=O)N[C@@H](CCCCN)C(=O)N[C@H](C(=O)N[C@@H](CC(C)C)C(=O)NCC(=O)NCCCCCCCC(=O)N[C@@H](C)C(=O)N[C@@H](CCCNC(=N)N)C(=O)N[C@@H](CCCCN)C(=O)N[C@@H](CC(C)C)C(=O)N[C@@H](CC(C)C)C(=O)N[C@@H](CCC(N)=O)C(=O)N[C@@H](CC(=O)O)C(=O)N[C@H](C(=O)N[C@@H](CCSC)C(=O)N[C@@H](CO)C(=O)N[C@@H](CCCNC(=N)N)C(N)=O)[C@@H](C)CC)C(C)C)[C@@H](C)O` (H-YADAIFTNSYRKVLG[Aoc]ARKLLQDIMSR-NH2), the half-maximal inhibitory concentration (IC50) in experiment [2] is > 1000 nM.

“H-ADAIFTNSYRKVLAQLSARKLLQDIMSR-NH2 [listing 1 of 2 here]” returned an IC50 in experiment [2] of 377 nM.

For the compound “H-ADAIFTNSYRKVLAQLSARKLLQDIMSR-NH2 [listing 2 of 2 here]”, in experiment [1], the Activity is 1.5%.

Take `CC[C@H](C)[C@H](NC(=O)[C@H](C)NC(=O)[C@H](CC(=O)O)NC(=O)[C@H](C)NC(=O)[C@@H](N)Cc1ccc(O)cc1)C(=O)N[C@@H](Cc1ccccc1)C(=O)N[C@H](C(=O)N[C@@H](CC(N)=O)C(=O)N[C@@H](CO)C(=O)N[C@@H](Cc1ccc(O)cc1)C(=O)N[C@@H](CCCNC(=N)N)C(=O)N[C@@H](CCCCN)C(=O)N[C@H](C(=O)N[C@@H](CC(C)C)C(=O)NCC(=O)N[C@@H](CCC(N)=O)C(=O)N[C@@H](CC(C)C)C(=O)N[C@@H](CO)C(=O)NCCCCCCCC(=O)N[C@@H](CC(C)C)C(=O)N[C@@H](CC(C)C)C(=O)N[C@@H](CCC(N)=O)C(=O)N[C@@H](CC(=O)O)C(=O)N[C@H](C(=O)N[C@@H](CCSC)C(=O)N[C@@H](CO)C(=O)N[C@@H](CCCNC(=N)N)C(N)=O)[C@@H](C)CC)C(C)C)[C@@H](C)O` (H-YADAIFTNSYRKVLGQLS[Aoc]LLQDIMSR-NH2): the concentration for half-maximal inhibition (IC50) in experiment [2] is > 1000 nM.

In turn, `CC[C@H](C)[C@H](NC(=O)[C@H](C)NC(=O)[C@H](CC(=O)O)NC(=O)[C@H](C)NC(=O)[C@H](Cc1ccc(O)cc1)NC(C)=O)C(=O)N[C@@H](Cc1ccccc1)C(=O)N[C@H](C(=O)N[C@@H](CC(N)=O)C(=O)N[C@@H](CO)C(=O)N[C@@H](Cc1ccc(O)cc1)C(=O)N[C@@H](CCCNC(=N)N)C(=O)N[C@@H](CCCCN)C(=O)N[C@H](C(=O)N[C@@H](CC(C)C)C(=O)NCC(=O)N[C@@H](CCC(N)=O)C(=O)N[C@@H](CC(C)C)C(=O)N[C@@H](CO)C(=O)N[C@@H](C)C(=O)N[C@@H](CCCNC(=N)N)C(=O)N[C@@H](CCCCN)C(=O)N[C@@H](CC(C)C)C(=O)N[C@@H](CC(C)C)C(=O)N[C@@H](CCC(N)=O)C(=O)N[C@@H](CC(=O)O)C(=O)N[C@H](C(=O)N[C@@H](CCSC)C(=O)N[C@@H](CO)C(=O)N[C@@H](CCCNC(=N)N)C(N)=O)[C@@H](C)CC)C(C)C)[C@@H](C)O` came in with an IC50 in experiment [2] of 17.6 nM.

As for “H-YADAIFTNSYRKVLGQLSARKLLQIMSR-NH2 [listing 2 of 2 here]”, in experiment [2], half-maximal inhibition (IC50) was put at 16.9 nM.
